Bioassay records from PubChem.
Shown are actives, neighbours in structure and some others; about 2.5% of the full set was active somewhere.
FN deposit inh = fibronectin deposition inhibition; hit rate 0.086% among 350,000; AID 743247; AH1F fibroblasts, Alexa488-fibronectin deposition fluorescence, overnight; inhibition, % at 12.6 µM;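 active = mean inhibition across replicates of 30% or more, regardless of how many single replicates reach that level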;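 note: positive control wells lacked labelled fibronectin entirely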
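Assay system: AH1F fibroblast monolayer, labelled fibronectin deposition. Amount: 10000 cells per well. Also added: labelled fibronectin 24 nM. Compound: single-point pinned compound. Incubation: cell attachment 1 h, compound and FN exposure overnight. Detection: fluorescence after three HBSS washes, excitation 485 nm, emission 525 nm. Read-out: inhibition of fibronectin deposition signal.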
EWS-Fli block = blocks EWS/Fli oncoprotein-driven transcription. inhibition, % at 12.6 µM. hit rate 0.67% among 350,000. A673 NR0B1-luciferase reporter, viability-normalised;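 active = mean inhibition of at least 50% after viability correction, with every replicate also passing that limit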;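 note: firefly luciferase signal divided by Alamar Blue viability fluorescence both relative to DMSO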
Env fusion inh = HIV envelope-mediated fusion inhibition. HeLa-JRFL Env/CEM21 cell fusion, luciferase. inhibition, % at 12.3 µM. hit rate 1.1% among 360,000. AID 651610;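 active = mean replicate inhibition score of at least 50 and every replicate individually at or above 50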;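 note: 0% = plate neutral controls and 100% = maraviroc near 300 nM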
MLL AF4-AF9 inh = inhibitors of human MLL-AF4/AF9 interaction. hit rate 0.47% among 350,000. AID 651704. AlphaScreen, biotin-AF4 peptide binding to FLAG-AF9. P42568. inhibition, % at 10 µM;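 active = every replicate reaching a set inhibition limit, whatever the replicate mean, cut at about 25% in these data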;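 note: 0% = plate neutral control median and 100% = total signal loss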
Target sequence (P42568 whole entry, looked up): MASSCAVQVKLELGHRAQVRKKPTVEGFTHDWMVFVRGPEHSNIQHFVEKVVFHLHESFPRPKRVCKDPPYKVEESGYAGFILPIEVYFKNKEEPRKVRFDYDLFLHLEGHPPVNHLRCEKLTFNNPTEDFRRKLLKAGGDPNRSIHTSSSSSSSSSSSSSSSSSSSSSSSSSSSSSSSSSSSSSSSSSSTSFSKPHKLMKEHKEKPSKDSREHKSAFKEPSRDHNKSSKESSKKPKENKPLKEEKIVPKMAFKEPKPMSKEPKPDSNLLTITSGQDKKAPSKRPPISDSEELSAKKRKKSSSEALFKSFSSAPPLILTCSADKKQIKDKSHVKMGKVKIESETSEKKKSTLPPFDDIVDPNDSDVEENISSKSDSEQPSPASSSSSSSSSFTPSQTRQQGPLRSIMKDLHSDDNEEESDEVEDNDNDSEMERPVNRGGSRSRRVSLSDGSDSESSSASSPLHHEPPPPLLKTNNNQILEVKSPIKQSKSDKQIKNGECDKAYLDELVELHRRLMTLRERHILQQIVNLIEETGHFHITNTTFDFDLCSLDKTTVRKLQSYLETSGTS
Glyco luc inh = blocks N-linked glycosylation in D54 reporter cells; D54 ERlucT glycosylation luciferase reporter, 24 h; percent of 100 nM tunicamycin response; hit rate 0.23% among 360,000; AID 588692; reporter increase, % at 12.5 µM;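 active = mean luciferase reporter signal, scaled so untreated is 0 and the glycosylation-blocking control 100, at or above a set limit in every replicate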;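 note: luciferase carries N-glycosylation sites so blocking glycosylation raises the light; 0% = median of neutral control wells and 100% = median of 100 nM tunicamycin wells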
PAX8 reporter = inhibitors of PAX8 transcriptional activity in RMG-I cells | RMG-I TPO-luciferase reporter, SteadyGlo, 24 h | inhibition, % at 12.6 µM | hit rate 1.2% among 360,000;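 active = mean replicate inhibition at least 60% with every replicate also reaching 60%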;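 note: luciferase light reporting Pax8 driven TPO promoter activity; plate controls were median of neutral control wells for no effect and mitoxantrone controls for full effect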
Starred values were filed as active, the others as inactive; i = inactive; ? = inconclusive; / = no result shown; [ ] = another dose, or the depositor's remark.

SMILES	FN deposit inh	EWS-Fli block	Env fusion inh	MLL AF4-AF9 inh	Glyco luc inh	PAX8 reporter
C[C@@H](NC(=O)C[C@@H]1C[C@H]2c3cc(NC(=O)C4CCOCC4)ccc3O[C@H]2[C@@H](CO)O1)c1ccccc1	/	6.2	9.2[16.7 µM]	-0.6	/	-24.6
C[C@@H]1CN([C@@H](C)CO)C(=O)c2cccc(NS(C)(=O)=O)c2O[C@H]1CN(C)CC1CC1	5.2	-6.6	23.8[16.7 µM]	-3.4	/	2.3
O=C(C[C@@H]1CC[C@H]2[C@@H](COC[C@@H](O)CN2S(=O)(=O)c2ccc(F)cc2)O1)NCC1CCCCC1	-7.3	-5.0	-1.5[16.7 µM]	30.8*	/	2.0
CC(C)(C)c1ccc(-c2cn(-c3ccc(Br)cc3)c3[n+]2CCCS3)cc1	-1.1	39.2	?	3.5	1.9	95.3*
C[C@H]1CN([C@@H](C)CO)C(=O)c2cc(-c3ccccc3F)cnc2O[C@H]1CN(C)C(=O)C1CCC1	/	-8.1	5.1[16.7 µM]	-1.8	/	/
Cc1noc(C)c1S(=O)(=O)Nc1ccc2c(c1)C(=O)N([C@@H](C)CO)C[C@H](C)[C@H](CN(C)Cc1ccncc1)OCCCC[C@@H](C)O2	/	4.6	-6.5[16.7 µM]	2.7	/	-0.6
O=C(CN1CCOCC1)N[C@H]1CC[C@H](CCNC(=O)C2CCC2)O[C@H]1CO	-11.7	-21.8	-40.5[16.7 µM]	43.3*	/	0.5
O=C(COc1ccc(-c2nnc(N3CCCCC3)c3ccccc23)cc1)N1CCCCC1	/	/	/	/	-3.0	/
COc1ccc(N2CCN(Cc3nc4c(c(=O)n(C)c(=O)n4C)n3Cc3cccc(C)c3)CC2)cc1	-3.9	12.4	-59.4	32.7*	1.5	21.3
O=C(NCc1ccccc1)c1onc(CSc2ccc(F)cc2)c1C(=O)NCc1ccccc1	-4.9	16.7	-4.4	/	-3.4	2.7
c1ccc2c(NCCc3c[nH]c4ccccc34)c3ccccc3nc2c1	7.5	43.5	-13.4	43.7*	-13.7	-15.1
N#C/C(=C\c1cccn1-c1ccccc1)C(=O)NC1CCCCC1	14.4	61.9*	?	15.9	18.0	20.8
COc1ccc(CNC(=O)N(C)C[C@@H]2OCc3ccccc3-c3c(n(C)c4ccccc34)C(=O)N([C@H](C)CO)C[C@@H]2C)cc1	-19.0	19.8	85.1*[16.7 µM]	-6.0	/	-19.2
C[C@@H]1CN([C@H](C)CO)C(=O)c2cc(C#CCN(C)C)cnc2O[C@@H]1CN(C)C(=O)c1cnccn1	/	1.9	/	-5.5	/	8.2
CCCNC(=O)c1cc(-c2ccco2)on1	-1.2	/	-343.5	/	81.2*	/
C[C@H]1CN([C@@H](C)CO)C(=O)Cc2cc(NC(=O)Nc3ccc(F)cc3)ccc2O[C@H]1CN(C)S(=O)(=O)c1ccc(Cl)cc1	/	35.9	-167.6[16.7 µM]	1.7	/	57.4
CCCNC(=O)N1CC2(CN(Cc3ccc(OC)cc3)C2)c2c(n(C)c3cc(OC)ccc23)[C@H]1CO	/	4.6	/	35.7*	/	/
CCOC(=O)CCCCC(=O)c1[nH]c(=O)[nH]c1CSCCO	/	-17.9	/	76.7*	0.9	/
CC(C)(C)c1ccc(-n2nc(C#N)c(Cl)cc2=O)cc1	30.1*	57.8*	-24.6	4.2	-12.9	111.5*
O=C(C[C@H]1CC[C@H]2[C@@H](COC[C@@H](O)CN2C(=O)Nc2ccc(C(F)(F)F)cc2)O1)NCC1CCCCC1	-8.1	/	/	-2.5	/	/
COCC#Cc1cnc2c(c1)C(=O)N([C@H](C)CO)C[C@H](C)[C@@H](CN(C)C(=O)CCN1CCCCC1)O2	/	-7.4	-0.5[16.7 µM]	-3.3	/	/
COc1cccc(CN(Cc2ccccc2F)S(=O)(=O)c2ccc(S(=O)(=O)NCc3ccccc3)cc2)c1	-11.9	/	67.9*	/	-2.5	23.6
Cc1ccc(C(=O)NC(=C(Cl)Cl)S(=O)(=O)c2ccc(C)cc2)cc1	4.6	/	6.7	/	?	/
Cc1cccc(-c2cc3c(N=O)c4ccccc4c-3n[nH]2)c1	-8.1	-4.1	-195.8	-6.3	-15.1	-65.6
COCC(C)NCc1cccc2ccccc12 (stereo not given)	-2.0	-11.4	2.7	-0.2	-0.9	-8.4
SMILES	FN deposit inh	EWS-Fli block	Env fusion inh	MLL AF4-AF9 inh	Glyco luc inh	PAX8 reporter
O=C(C[C@@H]1C[C@H]2c3cc(NC(=O)Nc4ccccc4F)ccc3O[C@H]2[C@H](CO)O1)NCc1ccc(Oc2ccccc2)cc1	-50.7	-2.7	-17.8[16.7 µM]	-0.8	/	74.6*
C[C@H](CO)N1C[C@H](C)[C@H](CN(C)CC2CC2)OCCCC[C@H](C)Oc2ccc(NC(=O)Nc3cccc4ccccc34)cc2C1=O	/	7.3	62.0*[16.7 µM]	/	/	0.0
CN(C)CC(=O)Nc1ccc2c(c1)[C@H]1C[C@@H](CC(=O)NCC3CC3)O[C@@H](CO)[C@H]1O2	-9.0	-1.6	-2.7[16.7 µM]	-2.4	/	10.8
O=C(CSc1nc2ccccc2c(=O)[nH]1)Nc1cccc([N+](=O)[O-])c1	/	11.2	63.1*	-0.8	-0.3	-4.4
O=C(C[C@H]1C[C@H]2c3cc(NC(=O)Cc4ccncc4)ccc3O[C@H]2[C@H](CO)O1)NCc1ccc(-c2ccccc2)cc1	/	26.8	11.2[16.7 µM]	-0.7	/	37.9
CCN(CC)c1ccc(C(=O)O)cc1	11.7	9.1	-2.3	-0.7	1.0	-1.5
Cc1cccc2cc(/C=C/C(=O)c3ccco3)c(Cl)nc12	12.6	6.3	4.4	0.1	30.9*	26.2
CO[C@@H]1CN(C)C(=O)c2ccc(NC(C)=O)cc2OC[C@@H](C)N(Cc2cncnc2)C[C@@H]1C	-0.2	3.7	57.2*[16.7 µM]	/	/	/
CN1Cc2c(N3CCOCC3)nc(SCc3ccccc3)c(C#N)c2CC1(C)C	11.6	/	50.4	/	3.6	/
Nc1c(Cl)cc2c(c1Oc1ccccc1)C(=O)c1ccccc1C2=O	0.6	/	125.2*	/	3.1	/
O=C1NC(=S)S/C1=C\C=C\c1ccc([N+](=O)[O-])o1	-1.8	69.9*	i	7.1	-19.0	47.5
c1ccc(CNc2nc(NCc3cccs3)nc3ccsc23)cc1	-0.5	12.2	-2.6	1.2	2.3	35.2
CCOC(=O)C1CCCN(Cc2nc(N)nc(Nc3ccc(OC)cc3)n2)C1 (stereo not given)	/	/	70.5*	/	-0.3	/
CN1C(=O)c2cc(NC(=O)c3cccs3)ccc2OC[C@@H]2O[C@@H](CC(=O)O)CC[C@@H]21	-0.6	-12.2	/	/	/	-7.5
O=C(COc1ccc(C(=O)c2ccc(F)cc2)cc1)NCc1ccc(F)cc1	/	57.1*	-183.4	2.3	17.1	20.9
Cc1noc(C)c1S(=O)(=O)Nc1ccc2c(c1)C(=O)N([C@H](C)CO)C[C@H](C)[C@H](CN(C)Cc1ccc(C(=O)O)cc1)OCCCC[C@H](C)O2	0.7	-8.4	-5.5[16.7 µM]	-12.2	/	-1.6
